From ChEMBL document CHEMBL1154217, “Antimalarial and cytotoxic depsidones from the fungus Chaetomium brasiliense” (J Nat Prod, 2009)
≈ marks a conversion by molar mass, not a printed value. Calls of active or inactive are those of the source. No cut-off for these calls is given here.

Experiments:
Plasmodium falciparum [1] = assay: Antimalarial activity against multi drug-resistant Plasmodium falciparum K1 assessed as [3H]hypoxanthine uptake after 18 hrs by microculture radioisotope technique; type: functional, organism-based
Outline: (§1)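 Multidrug-resistant P. falciparum K1 was cultured by the Trager and Jensen method and tested in vitro by microculture radioisotope technique. Growth was read as [³H]-hypoxanthine uptake, and IC50 was taken as the concentration giving 50% reduction in parasite growth. Artemisinin served as the reference standard.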

KB [2] = assay: Cytotoxicity against human KB cells by SRB assay; type: functional, cell-based
NCI-H187 = assay: Cytotoxicity against human NCI-H187 cells by SRB assay; type: functional, cell-based
[3] = tested on: Mycobacterium tuberculosis; assay: Antimycobacterial activity against Mycobacterium tuberculosis H37Ra at > 50 ug/mL after 4 days by almar blue assay; type: functional, organism-based
Outline: (§2)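 M. tuberculosis H37Ra was tested by microplate Alamar Blue assay (MABA), with isoniazid and kanamycin sulfate as reference drugs.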

Candida albicans [4] = assay: Antifungal activity against Candida albicans by XTT assay; type: functional, organism-based
Outline: (§3)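 Clinical isolate of Candida albicans tested by an assay modified from the soluble formazan (XTT) method. Viable cells were quantified from XTT formazan absorbance at 450 nm. Amphotericin B served as the reference substance.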

[5] = Cytotoxicity against human KKU100 cells by MTT assay; type: functional, cell-based
[6] = Cytotoxicity against human KKU-M139 cells by MTT assay; type: functional, cell-based
[7] = Cytotoxicity against human KKU-M156 cells by MTT assay; type: functional, cell-based
[8] = Cytotoxicity against human KKU-M213 cells by MTT assay; type: functional, cell-based
[9] = Cytotoxicity against human KKU-M214 cells by MTT assay; type: functional, cell-based
BC1 = assay: Cytotoxicity against human BC1 cells at > 50 ug/mL by SRB assay; type: functional, cell-based
[10] = tested on: Mycobacterium tuberculosis; assay: Antimycobacterial activity against Mycobacterium tuberculosis H37Ra after 4 days by almar blue assay; type: functional; details: 96 h; outline: as §2
[11] = Cytotoxicity against human BC1 cells by SRB assay; type: functional, cell-based
Plasmodium falciparum [12] = assay: Antimalarial activity against multi drug-resistant Plasmodium falciparum K1 assessed as [3H]hypoxanthine uptake at > 50 ug/mL after 18 hrs by microculture radioisotope technique; type: functional, organism-based; outline: as §1
Candida albicans [13] = assay: Antifungal activity against Candida albicans at > 50 ug/mL by XTT assay; type: functional, organism-based; outline: as §3
KB [14] = assay: Cytotoxicity against human KB cells at > 50 ug/mL by SRB assay; type: functional, cell-based

Compound | IC50 (Plasmodium falciparum [1]) | IC50 (KB [2]) | IC50 (NCI-H187) | Activity [3] | IC50 (Candida albicans [4]) | IC50 [5] | IC50 [6] | IC50 [7] | IC50 [8] | IC50 [9] | Activity (BC1) | MIC [10] | IC50 [11] | Activity (Plasmodium falciparum [12]) | Activity (Candida albicans [13]) | Activity (KB [14])
CC(C)=CCc1c(O)cc2c(c1C)OC(=O)c1c(C)c(Cl)c(O)c(C=O)c1O2 [MOLLICELLIN J] | 4.9 µg/mL (≈ 12.2 µM) | 29.1 µg/mL (≈ 72.2 µM) | 23.3 µg/mL (≈ 57.8 µM) | inactive |  |  |  |  |  |  |  |  |  |  |  | 
COc1c(O)c2c(c(C)c1C(=O)C=C(C)C)Oc1c(C=O)c(O)cc(C)c1C(=O)O2 [MOLLICELLIN C] | 9.1 µg/mL (≈ 22.1 µM) | 46.3 µg/mL (≈ 112 µM) | 3.1 µg/mL (≈ 7.52 µM) | inactive | 49.9 µg/mL (≈ 121 µM) | 5.12 µg/mL (≈ 12.4 µM) | 2.51 µg/mL (≈ 6.09 µM) | 4.18 µg/mL (≈ 10.1 µM) | 3.2 µg/mL (≈ 7.76 µM) | 3.35 µg/mL (≈ 8.12 µM) | inactive |  |  |  |  | 
NC[C@H]1O[C@H](O[C@H]2[C@H](O)[C@@H](O[C@H]3O[C@H](CO)[C@@H](O)[C@H](N)[C@H]3O)[C@H](N)C[C@@H]2N)[C@H](O)[C@@H](O)[C@@H]1O.O=S(=O)(O)O [KANAMYCIN SULFATE] |  |  |  |  |  |  |  |  |  |  |  | 2.5 µg/mL |  |  |  | 
NNC(=O)c1ccncc1 [ISONIAZID] |  |  |  |  |  |  |  |  |  |  |  | 0.05 µg/mL (≈ 0.365 µM) |  |  |  | 
Cc1c2ccncc2c(C)c2c1[nH]c1ccccc12 [ELLIPTECINE] |  |  |  |  |  | 7.11 µg/mL (≈ 28.9 µM) | 1.21 µg/mL (≈ 4.91 µM) | 2.02 µg/mL (≈ 8.2 µM) | 0.3 µg/mL (≈ 1.22 µM) | 0.21 µg/mL (≈ 0.853 µM) |  |  | 0.26 µg/mL (≈ 1.06 µM) |  |  | 
C[C@@H]1CC[C@H]2[C@@H](C)C(=O)O[C@@H]3O[C@@]4(C)CC[C@@H]1[C@]32OO4 [ARTEMISININ] | 0.001 µg/mL (≈ 0.00354 µM) |  |  |  |  |  |  |  |  |  |  |  |  |  |  | 
COc1c(O)c2c(c(C)c1C(=O)C=C(C)C)Oc1c(C=O)c(O)c(Cl)c(C)c1C(=O)O2 [MOLLICELLIN E] | 3.2 µg/mL (≈ 7.16 µM) |  | 1 µg/mL (≈ 2.24 µM) | inactive | 39.7 µg/mL (≈ 88.8 µM) | 4.83 µg/mL (≈ 10.8 µM) | 5.03 µg/mL (≈ 11.3 µM) | 5.22 µg/mL (≈ 11.7 µM) | 4.44 µg/mL (≈ 9.94 µM) | 7.81 µg/mL (≈ 17.5 µM) |  |  |  |  |  | 
Cc1cc(O)c(C=O)c2c1C(=O)Oc1c(O)c3c(c(C)c1O2)C(=O)CC(C)(C)O3 [MOLLICELLIN N] |  | 25.9 µg/mL (≈ 65 µM) | 13.5 µg/mL (≈ 33.9 µM) | inactive |  | 6.46 µg/mL (≈ 16.2 µM) | 4.34 µg/mL (≈ 10.9 µM) | 2.9 µg/mL (≈ 7.28 µM) | 3 µg/mL (≈ 7.53 µM) | 5.05 µg/mL (≈ 12.7 µM) |  |  |  | inactive | inactive | 
Cc1cc(O)c(C=O)c2c1C(=O)Oc1c(cc3c(c1C)C(=O)CC(C)(C)O3)O2 [MOLLICELLIN B] | 4.7 µg/mL (≈ 12.3 µM) | 37.1 µg/mL (≈ 97 µM) | 14.7 µg/mL (≈ 38.4 µM) | inactive |  | 4.63 µg/mL (≈ 12.1 µM) | 11.7 µg/mL (≈ 30.5 µM) | 15.7 µg/mL (≈ 41 µM) | 6.94 µg/mL (≈ 18.2 µM) | 4.5 µg/mL (≈ 11.8 µM) |  |  |  |  | inactive | 
CC(C)=CCc1c(O)cc2c(c1C)OC(=O)c1c(C)cc(O)c(C=O)c1O2 [MOLLICELLIN H] |  | 16.6 µg/mL (≈ 45.1 µM) | 3.9 µg/mL (≈ 10.6 µM) | inactive |  |  |  |  |  |  |  |  |  |  |  | 
Cc1c2c(cc3c1C(=O)CC(C)(C)O3)Oc1c(C=O)c(O)c(Cl)c(C)c1C(=O)O2 [MOLLICELLIN M] | 2.9 µg/mL (≈ 6.96 µM) |  | 0.68 µg/mL (≈ 1.63 µM) | inactive |  | 6.28 µg/mL (≈ 15.1 µM) |  |  |  |  | inactive |  |  |  | inactive | inactive
C[C@@H]1[C@H](O)[C@@H](C)/C=C/C=C/C=C/C=C/C=C/C=C/C=C/[C@H](O[C@@H]2O[C@H](C)[C@@H](O)[C@H](N)[C@@H]2O)C[C@@H]2O[C@](O)(C[C@@H](O)C[C@@H](O)[C@H](O)CC[C@@H](O)C[C@@H](O)CC(=O)O[C@H]1C)C[C@H](O)[C@H]2C(=O)O [AMPHOTERICIN B] |  |  |  |  | 0.034 µg/mL (≈ 0.0368 µM) |  |  |  |  |  |  |  |  |  |  | 
Cc1c2c(c(O)c3c1C(=O)CC(C)(C)O3)OC(=O)c1c(C)c(Cl)c(O)c(C=O)c1O2 [MOLLICELLIN F] |  | 37.9 µg/mL (≈ 87.6 µM) | 13.1 µg/mL (≈ 30.3 µM) | inactive |  | 5.21 µg/mL (≈ 12 µM) | 5.21 µg/mL (≈ 12 µM) | 5.36 µg/mL (≈ 12.4 µM) | 4.98 µg/mL (≈ 11.5 µM) | 4.4 µg/mL (≈ 10.2 µM) |  |  |  | inactive |  | 
COc1cc2c(c(C)c1C(=O)C=C(C)C)OC(=O)c1c(C)cc(O)c(C=O)c1O2 [MOLLICELLIN L] | 3.4 µg/mL (≈ 8.58 µM) | 33.9 µg/mL (≈ 85.5 µM) | 9.5 µg/mL (≈ 24 µM) | inactive |  |  | 8.55 µg/mL (≈ 21.6 µM) | 6.04 µg/mL (≈ 15.2 µM) | 13.2 µg/mL (≈ 33.3 µM) | 4.51 µg/mL (≈ 11.4 µM) |  |  |  |  | inactive | 
CC(C)=CC(=O)c1c(O)cc2c(c1C)OC(=O)c1c(C)cc(O)c(C=O)c1O2 [MOLLICELLINE K] | 1.2 µg/mL (≈ 3.14 µM) | 1.9 µg/mL (≈ 4.97 µM) | 0.35 µg/mL (≈ 0.915 µM) |  | 1.2 µg/mL (≈ 3.14 µM) | 4.46 µg/mL (≈ 11.7 µM) | 13.9 µg/mL (≈ 36.5 µM) | 6.65 µg/mL (≈ 17.4 µM) |  | 4.92 µg/mL (≈ 12.9 µM) |  | 12.5 µg/mL (≈ 32.7 µM) | 6.8 µg/mL (≈ 17.8 µM) |  |  | 
